# ChEMBL document CHEMBL3217582, “Design of symmetrical and nonsymmetrical N,N-dimethylaminopyridine derivatives as highly potent choline kinase alpha inhibitors” (Medchemcomm, 2013)
# Calls of active or inactive are those of the source. No cut-off for these calls is given here.
# What was measured:
# A549 = experiment: Growth inhibition of human A549 cells overexpressing CHKA2 after 72 hrs by sulforhodamine assay; format: functional; conditions: A549, 72 h
# Outline: (§1)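 A549 (DMEM) or HCT-116 (RPMI-1640) cells in 10% FCS, 37°C, 5% CO2. Cells treated 24 h after seeding with 9 inhibitor concentrations, six replicates, for 72 h. Fixed with 10% TCA, stained with 0.4% SRB, read at 540 nm. GI50 from variable-slope sigmoidal fit of percent-of-control curves.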
# [1] = Inhibition of recombinant delta49N CHKA2 (unknown origin) assessed as ADP formation using choline as substrate by enzyme coupled assay; design: species or system Homo sapiens
# Outline: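 Δ49N CHKA2 (20 ng) with 72 µM choline and 450 µM ATP (both at KM) in 100 mM Tris pH 7.5, 100 mM KCl, 10 mM MgCl2. Coupled system: 500 µM PEP, pyruvate kinase, LDH, 250 µM NADH. Inhibitor at varying concentrations. ADP formation followed as NADH loss at 340 nm. IC50 from variable-slope sigmoidal least-squares fit.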
# HCT-116 = experiment: Growth inhibition of human HCT116 cells overexpressing CHKA2 after 72 hrs by sulforhodamine assay; format: functional; conditions: HCT-116, 72 h; outline: as §1
# Homo sapiens [2] = species: Homo sapiens; experiment: Mixed inhibition of recombinant delta49N CHKA2 (unknown origin) using choline as substrate by Lineweaver-burk plot analysis in presence of ATP
# Choline kinase alpha [3] = target: T1, Choline kinase alpha (Homo sapiens, UniProt P35790); experiment: Inhibition of CHKA in human HCT116 cells assessed as [3H]phosphocholine formation using [3H]choline chloride as substrate incubated for 1 hr prior to substrate addition measured after 1 hr by scintillation counting analysis; format: cell-based, HCT-116; conditions: for inhibition: HCT-116
# Outline: (§2)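 HCT-116 cells pretreated 1 h with 0.16, 0.8, 4, 20 or 100 µM inhibitor. Then pulsed 1 h with [3H]choline chloride (0.5 µCi/mL). Cells washed in cold PBS and extracted with methanol/chloroform. Choline removed with tetraphenylborate in heptan-4-one. Aqueous phosphocholine counted by liquid scintillation and compared with untreated controls.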
# Choline kinase alpha [4] = target: T1, Choline kinase alpha; experiment: Inhibition of CHKA in human HCT116 cells assessed as [3H]phosphocholine formation using [3H]choline chloride as substrate at 6.5 +/-4 uM incubated for 1 hr prior to substrate addition measured after 1 hr by scintillation counting analysis; format: cell-based; conditions: HCT-116; outline: as §2
# Target sequence in this assay (P35790 whole entry, looked up): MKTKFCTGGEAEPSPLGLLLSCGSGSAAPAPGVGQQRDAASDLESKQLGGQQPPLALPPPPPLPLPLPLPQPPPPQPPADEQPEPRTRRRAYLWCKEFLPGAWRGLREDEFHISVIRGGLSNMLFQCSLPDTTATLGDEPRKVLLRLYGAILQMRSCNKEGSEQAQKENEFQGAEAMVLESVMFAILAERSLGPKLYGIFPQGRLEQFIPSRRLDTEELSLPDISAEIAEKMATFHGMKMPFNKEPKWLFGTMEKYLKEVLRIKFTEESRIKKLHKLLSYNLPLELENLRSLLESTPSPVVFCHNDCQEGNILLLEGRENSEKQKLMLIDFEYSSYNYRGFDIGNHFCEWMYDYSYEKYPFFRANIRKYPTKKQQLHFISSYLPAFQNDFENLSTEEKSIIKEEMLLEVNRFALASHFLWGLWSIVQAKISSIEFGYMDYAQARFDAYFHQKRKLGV
# Choline kinase alpha [5] = target: T1, Choline kinase alpha; experiment: Inhibition of CHKA in human HCT116 cells assessed as [3H]phosphocholine formation using [3H]choline chloride as substrate at 2.4 +/-1 uM incubated for 1 hr prior to substrate addition measured after 1 hr by scintillation counting analysis; format: cell-based; conditions: HCT-116; outline: as §2
# Target sequence in this assay (P35790 whole entry, looked up): as above
# Homo sapiens [6] = species: Homo sapiens; experiment: Competitive inhibition of recombinant delta49N CHKA2 (unknown origin) using 72 uM choline as substrate by Lineweaver-burk plot analysis in presence of 10 uM to 5 mM ATP
# Homo sapiens [7] = species: Homo sapiens; experiment: Competitive inhibition of recombinant delta49N CHKA2 (unknown origin) using 40 uM to 20 mM choline as substrate by Lineweaver-burk plot analysis in presence of 450 uM ATP
SMILES,GI50 (A549) [µM],IC50 [1] [µM],GI50 (HCT-116) [µM],inhibition (Homo sapiens [2]),EC50 (Choline kinase alpha [3]) [µM],inhibition (Choline kinase alpha [3]),inhibition (Choline kinase alpha [4]) [%],inhibition (Choline kinase alpha [5]) [%],inhibition (Homo sapiens [6]),inhibition (Homo sapiens [7])
CN(C)c1cc[n+](CCCCCCCCC[n+]2ccc(N(C)C)cc2)cc1,4,1.3,2.6,,,,,,,
CN(C)c1cc[n+](CCOCCOCCOCCn2cnc3ccccc32)cc1,,,> 1000,,,,,,,
CN(C)c1cc[n+](CCCCCCCCCCCCn2cnc3c(N)ncnc32)cc1,5.3,0.8,4.1,Active,,,,,,
CN(C)c1cc[n+](CCCCCCCCCC[n+]2ccc(N(C)C)cc2)cc1,4.2,0.67,2.8,,,,,,,
CN(C)c1cc[n+](CCCCCCCCCCCCCC[n+]2ccc(N(C)C)cc2)cc1,0.33,0.15,0.29,,0.52,Dose-dependent effect,> 75,> 75,,
CN(C)c1cc[n+](CCCCCCCC[n+]2ccc(N(C)C)cc2)cc1,3.3,2.7,2.5,,,,,,,
CN(C)c1cc[n+](CCCCCCCCCCCC[n+]2ccc(N(C)C)cc2)cc1,0.38,0.27,0.64,,1.3,Dose-dependent effect,> 75,> 75,inactive,Active
CN(C)c1cc[n+](CCCCCCCCCCC[n+]2ccc(N(C)C)cc2)cc1,1.6,0.29,2,,,,,,,
CN(C)c1cc[n+](CCCCCCCCCCCCn2cnc3ccccc32)cc1,1.3,5.1,0.69,,,,,,,
CN(C)c1cc[n+](CCOCCOCCOCC[n+]2ccc(N(C)C)cc2)cc1,,,> 1000,,,,,,,
